Columns and labels:
Format in all cases: functional, cell-based
PC-3 = assay: Cytotoxicity against apoptotic-sensitive human PC3 cells assessed as growth inhibition after 72 hrs by MTT-based colorimetric assay; conditions: Homo sapiens, PC-3, 72 h
In short: (§1)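 MTT colorimetric assay, 72 h exposure to the fumarate salt. Read-out is reduction of MTT to formazan by living cells. IC50 is the concentration that reduces the whole cell population by 50%. Six replicates per condition. Where compounds were not tested on every line, apoptosis-sensitive lines were PC3, MCF-7, LoVo and B16F10, and apoptosis-resistant lines were U373, T98G, A549 and SK-MEL-28.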

T98G = assay: Cytotoxicity against apoptotic-resistant human T98G cells assessed as growth inhibition after 72 hrs by MTT-based colorimetric assay; conditions: Homo sapiens, T98G, 72 h; in short: as §1
SK-MEL-28 = assay: Cytotoxicity against apoptotic-resistant human SK-MEL-28 cells assessed as growth inhibition after 72 hrs by MTT-based colorimetric assay; conditions: Homo sapiens, SK-MEL-28, 72 h; in short: as §1
LoVo = assay: Cytotoxicity against apoptotic-sensitive human LoVo cells assessed as growth inhibition after 72 hrs by MTT-based colorimetric assay; conditions: Homo sapiens, LoVo, 72 h; in short: as §1
MCF7 = assay: Cytotoxicity against apoptotic-sensitive human MCF7 cells assessed as growth inhibition after 72 hrs by MTT-based colorimetric assay; conditions: Homo sapiens, MCF7, 72 h; in short: as §1
A549 = assay: Cytotoxicity against apoptotic-resistant human A549 cells assessed as growth inhibition after 72 hrs by MTT-based colorimetric assay; conditions: Homo sapiens, A549, 72 h; in short: as §1
B16-F10 = assay: Cytotoxicity against apoptotic-sensitive mouse B16F10 cells assessed as growth inhibition after 72 hrs by MTT-based colorimetric assay; conditions: B16-F10, 72 h; in short: as §1

Row | SMILES | IC50 (PC-3) [µM] | IC50 (T98G) [µM] | IC50 (SK-MEL-28) [µM] | IC50 (LoVo) [µM] | IC50 (MCF7) [µM] | IC50 (A549) [µM] | IC50 (B16-F10) [µM]
1 | C=CCCCCOc1ncc(-c2cc(F)c(F)cc2OC)n1C | 40 | 53 | 40 | 36 | 32 | 43 | 43
2 | CCCCCCOc1ncc(-c2ccccc2OC)n1C | 33 | 58 | 43 | 27 | 27 | 37 | 38
3 | C=CCCCCOc1ncc(I)n1C | > 100 | > 100 | > 100 | 84 | > 100 | > 100 | 51
4 | C=CCCCCOc1ncc(-c2cc(C(C)C)ccc2OC)n1C | 9 | 6 | 3 | 3 | 18 | 4 | 7
5 | CCCCOc1ncc(-c2ccccc2OC)n1C | 71 | 96 | 82 | 39 | 55 | 87 | 71

Reference: ChEMBL document CHEMBL3091366, “New 5-Aryl-1H-imidazoles display in vitro antitumor activity against apoptosis-resistant cancer models, including melanomas, through mitochondrial targeting” (J Med Chem, 2013)
